Assay results reported in article PMC2711989 (Cancer research, 2009).
Where two headings read alike, the source gives them in different places.

Tests used:
BxPC-3 xenograft = assay: Biodistribution in the BxPC-3 xenograft model; format: in vivo, mice
How it was run: (§1)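 Male athymic nude mice (nu/nu) received 1.5 × 10^6 BxPC-3 cells s.c. in the left shoulder region, in 1:1 serum-free DMEM/MatriGel. Studies began at a tumor diameter of ∼0.5 cm. Radiotracers (∼15 to 30 μCi) were given in saline/PBS, n = 3 per time point. Tumor and tissue radioactivity was expressed as decay-corrected %ID/g, mean ± SD. Significance was tested by two-tailed Student's t-test.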

[1] = Biodistribution in the BxPC-3 xenograft model; format: in vivo, mice; details: male, athymic nude (nu/nu), mouse, BxPC-3 tumor, iv, total radioactivity
How it was run: as §1

BxPC-3 tumor = assay: MicroPET imaging of the BxPC-3 xenograft model; format: in vivo, mice; details: for SUVmax in BxPC-3 tumor: mean ± SD, n = 3 animals
[2] = system: DX3puroβ6 (αvβ6-positive) and DX3puro (αvβ6-negative) xenografts; assay: Biodistribution in the DX3puro/DX3puroβ6 xenograft model; format: in vivo, mice
How it was run: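 Each male athymic nude mouse (nu/nu) carried both xenografts: 3 × 10^6 DX3puroβ6 (αvβ6-transduced) and 3 × 10^6 DX3puro (control) melanoma cells in serum-free DMEM, injected s.c. on opposite shoulder flanks. Studies began at a tumor diameter of ∼0.5 cm. Radiotracers (∼15 to 30 μCi) were given in saline/PBS, n = 3 per time point. Uptake was expressed as decay-corrected %ID/g, mean ± SD.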

BxPC-3 cell line = assay: Radiotracer cell binding and internalization, BxPC-3 cells; format: cell-based, human; details: BxPC-3, 1 hour, acidic wash buffer pH 2.5, 4°C
How it was run: (§2)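 3.75 × 10^6 cells were incubated with 0.2 μCi radiotracer in serum-free medium, pH 7.2, over a time course or for 1 h, n = 4 per cell line per time point. Bound fraction was γ-counted as cell pellet vs supernatant. Acid wash (0.2 mol/L sodium acetate, 0.5 mol/L NaCl, pH 2.5, 4°C) then released surface activity; internalized fraction was pellet vs released activity.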

[3] = system: DX3puroβ6 (αvβ6-positive) and DX3puro (αvβ6-negative) xenografts; details: previously seen, cited from earlier work
DX3puroβ6 cell line = assay: Radiotracer cell binding and internalization, DX3puroβ6 cells; format: cell-based, human; details: DX3puroβ6, 1 hour, acidic wash buffer pH 2.5, 4°C
How it was run: as §2

SMILES	BxPC-3/blood ratio (BxPC-3 xenograft; 1 h)	BxPC-3/muscle ratio (BxPC-3 xenograft; 1 h)	BxPC-3/pancreas ratio (BxPC-3 xenograft; 1 h)	BxPC-3/blood ratio (BxPC-3 xenograft; 4 h)	BxPC-3/muscle ratio (BxPC-3 xenograft; 4 h)	BxPC-3/pancreas ratio (BxPC-3 xenograft; 4 h)	tissue uptake at 1 h [1] [%ID/g]	tissue uptake at 4 h [1] [%ID/g]	SUVmax in BxPC-3 tumor (BxPC-3 tumor; 15min)	SUVmax in BxPC-3 tumor (BxPC-3 tumor; 1 h p.i.)	SUVmax in BxPC-3 tumor (BxPC-3 tumor; 4 h)	maximal αvβ6-positive/-negative xenograft uptake ratio [2]	fraction of bound radioactivity internalized (BxPC-3 cell line)	uptake in αvβ6-positive DX3puroβ6 tumor ([3]; 1 h p.i.) [% ID/g]	uptake in αvβ6-positive DX3puroβ6 tumor ([3]; 4 h p.i.) [% ID/g]	fraction of bound radioactivity internalized (DX3puroβ6 cell line)	detection of BxPC-3 tumors by PET (BxPC-3 tumor; BxPC-3 xenograft bearing mice)
CC(C)C[C@H](NC(=O)[C@H](CC(=O)O)NC(=O)CNC(=O)[C@H](CCCNC(=N)N)NC(=O)[C@H](CC(C)C)NC(=O)[C@H](CC(N)=O)NC(=O)[C@@H]1CCCN1C(=O)[C@@H](NC(=O)[C@H](C)NC(=O)[C@H](CC(N)=O)NC(=O)CCOCCOCCOCCOCCOCCOCCOCCOCCOCCOCCOCCOCCOCCOCCOCCOCCOCCOCCOCCOCCOCCOCCOCCOCCOCCOCCOCCOCCNC(=O)CCOCCOCCOCCOCCOCCOCCOCCOCCOCCOCCOCCOCCOCCOCCOCCOCCOCCOCCOCCOCCOCCOCCOCCOCCOCCOCCOCCOCCNC(=O)c1ccc(F)cc1)C(C)C)C(=O)N[C@@H](CCC(N)=O)C(=O)N[C@H](C(=O)N[C@@H](CC(C)C)C(=O)N[C@@H](C)C(=O)N[C@@H](CCC(N)=O)C(=O)N[C@@H](CCCCN)C(=O)N[C@H](C(=O)N[C@@H](C)C(=O)N[C@@H](CCCNC(=N)N)C(=O)N[C@H](C(N)=O)[C@@H](C)O)C(C)C)C(C)C [[^18F]FBA-(PEG28)2-A20FMDV2]	9.0 :1	4.1 :1	5.6 :1	150 :1	4.4 :1	4.4 :1	1.57 ± 0.25	2.08 ± 0.37	0.99 ± 0.18	0.79 ± 0.24	0.59 ± 0.20	9.2 :1	–	–	–	–	–
CC(C)C[C@H](NC(=O)[C@H](CC(=O)O)NC(=O)CNC(=O)[C@H](CCCNC(=N)N)NC(=O)[C@H](CC(C)C)NC(=O)[C@H](CC(N)=O)NC(=O)[C@@H]1CCCN1C(=O)[C@@H](NC(=O)[C@H](C)NC(=O)[C@H](CC(N)=O)NC(=O)c1ccc(F)cc1)C(C)C)C(=O)N[C@@H](CCC(N)=O)C(=O)N[C@H](C(=O)N[C@@H](CC(C)C)C(=O)N[C@@H](C)C(=O)N[C@@H](CCC(N)=O)C(=O)N[C@@H](CCCCN)C(=O)N[C@H](C(=O)N[C@@H](C)C(=O)N[C@@H](CCCNC(=N)N)C(=O)N[C@H](C(N)=O)[C@@H](C)O)C(C)C)C(C)C [[^18F]FBA-A20FMDV2, 4-[^18F]fluorobenzoyl A20FMDV2]	3.3 :1	1.3 :1	–	7.0 :1	2.5 :1	9.5 :1	0.69 ± 0.19	0.12 ± 0.03	0.50 ± 0.22	0.22 ± 0.11	< 0.05	–	less than half	0.66 ± 0.09	0.06 ± 0.00	less than half	–
O=C[C@H]([18F])[C@@H](O)[C@H](O)[C@H](O)CO [[^18F]FDG, 2-[^18F]fluoro-2-deoxy-D-glucose, reference compound]	–	–	–	–	–	–	–	–	–	0.62 ± 0.13	–	–	–	–	–	–	failed in all animals to detect the BxPC-3 tumors
